{"source": "ChEMBL document CHEMBL1144670", "about": "“Synthesis and pharmacology of 1-deoxy analogs of CP-47,497 and CP-55,940” (Bioorg Med Chem, 2008)", "key": {"Cannabinoid receptor 1": {"target": "Cannabinoid receptor 1 (Rattus norvegicus, UniProt P20272)", "sequence (P20272 whole entry)": "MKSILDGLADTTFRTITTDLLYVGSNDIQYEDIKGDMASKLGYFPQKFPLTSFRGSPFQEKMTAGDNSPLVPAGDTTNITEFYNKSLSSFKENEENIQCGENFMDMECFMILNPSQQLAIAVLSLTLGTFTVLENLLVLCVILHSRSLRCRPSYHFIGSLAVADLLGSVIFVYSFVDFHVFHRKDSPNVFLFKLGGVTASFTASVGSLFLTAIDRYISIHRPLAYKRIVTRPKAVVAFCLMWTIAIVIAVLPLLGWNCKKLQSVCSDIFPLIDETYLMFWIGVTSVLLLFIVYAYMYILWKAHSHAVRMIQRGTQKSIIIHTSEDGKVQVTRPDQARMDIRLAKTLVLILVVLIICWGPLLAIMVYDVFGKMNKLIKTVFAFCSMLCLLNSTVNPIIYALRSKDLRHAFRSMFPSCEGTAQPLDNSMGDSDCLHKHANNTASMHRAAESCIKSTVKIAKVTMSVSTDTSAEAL", "experiment": "Displacement of [3H]CP-55940 from CB1 receptor in Sprague-Dawley rat brain membrane", "assay_type": "cell membranes"}, "[1]": {"experiment": "Selectivity for human cloned CB2 receptor over Sprague Dawley rat brain membrane CB1 receptor"}, "Cannabinoid receptor 2 [2]": {"target": "T1, Cannabinoid receptor 2 (Homo sapiens, UniProt P34972)", "T1 sequence (P34972 whole entry)": "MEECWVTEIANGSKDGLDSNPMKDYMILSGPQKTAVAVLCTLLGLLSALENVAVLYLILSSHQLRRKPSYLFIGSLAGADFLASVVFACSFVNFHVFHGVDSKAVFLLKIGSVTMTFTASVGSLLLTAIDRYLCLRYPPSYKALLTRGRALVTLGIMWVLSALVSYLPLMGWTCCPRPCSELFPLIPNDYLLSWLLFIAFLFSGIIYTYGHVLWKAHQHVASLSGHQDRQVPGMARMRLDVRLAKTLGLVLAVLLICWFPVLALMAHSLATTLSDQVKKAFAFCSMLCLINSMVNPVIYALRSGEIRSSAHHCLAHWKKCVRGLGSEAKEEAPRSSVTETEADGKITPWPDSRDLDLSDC", "experiment": "Displacement of [3H]CP-55940 from human cloned CB2 receptor"}, "Cannabinoid receptor 2 [3]": {"target": "T1, Cannabinoid receptor 2", "settings": "CHO, 3 uM"}, "Cannabinoid receptor 2 [4]": {"target": "T1, Cannabinoid receptor 2", "experiment": "Agonist activity at human CB2 receptor expressed in CHO cells by [35S]GTP-gamma-S binding assay", "assay_type": "functional, cell-based", "in_short": "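[35S]GTPγS binding on membranes of CHO cells stably expressing human CB2. 10 µg membrane protein was incubated 1.5 h at 30 °C in 50 mM Tris-HCl pH 7.4, 3 mM MgCl2, 0.2 mM EGTA, 100 mM NaCl, with 10 µM GDP, 0.1 nM [35S]GTPγS, 0.1% BSA and agonist over a concentration range. Nonspecific binding was set with 20 µM GTPγS. Filtration was followed by scintillation counting. EC50 came from nonlinear regression, 3-6 experiments in triplicate.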"}, "Cannabinoid receptor 2 [5]": {"target": "T1, Cannabinoid receptor 2", "experiment": "Agonist activity at human CB2 receptor expressed in CHO cells by [35S]GTP-gamma-S binding assay relative to CP-55940", "assay_type": "functional, cell-based", "in_short": "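Same hCB2-CHO membrane [35S]GTPγS assay (10 µM GDP, 0.1 nM radioligand, 1.5 h, 30 °C). Net stimulation at each concentration was expressed as percent of that given by 3 µM CP-55,940, run as an internal standard in each experiment. Emax came from nonlinear regression of the concentration-effect curves, mean ± SEM of 3-6 experiments in triplicate.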"}}, "data": [{"smiles": "CCCCCCC(C)(C)c1ccc([C@H]2CCC[C@@H](O)C2)c(O)c1", "values": [{"measurement": "Ki", "setting": "Cannabinoid receptor 1", "result": 2.2, "unit": "nM"}]}, {"smiles": "CCCCCCCC(C)(C)c1ccc([C@@H]2CCC[C@@H](O)C2)cc1", "values": [{"measurement": "Ratio Ki", "setting": "[1]", "result": 1.3}, {"measurement": "Ki", "setting": "Cannabinoid receptor 1", "result": 193, "unit": "nM"}, {"measurement": "Ki", "setting": "Cannabinoid receptor 2 [2]", "result": 154, "unit": "nM"}]}, {"smiles": "CCCCCCC(C)(C)c1ccc([C@@H]2C[C@H](O)CC[C@H]2CCCO)c(O)c1", "values": [{"measurement": "Emax", "setting": "Cannabinoid receptor 2 [3]", "result": 85, "unit": "%"}]}, {"smiles": "CCC(C)(C)c1ccc([C@H]2CCC[C@@H](O)C2)cc1", "note": "(relative stereo)", "values": [{"measurement": "Ratio Ki", "setting": "[1]", "result": "> 2.5"}, {"measurement": "Ki", "setting": "Cannabinoid receptor 1", "result": "> 10000", "unit": "nM"}, {"measurement": "Ki", "setting": "Cannabinoid receptor 2 [2]", "result": 3970, "unit": "nM"}]}, {"smiles": "CC(C)(C)c1ccc([C@H]2CCC[C@@H](O)C2)cc1", "note": "(relative stereo)", "values": [{"measurement": "Ki", "setting": "Cannabinoid receptor 1", "result": "> 10000", "unit": "nM"}, {"measurement": "Ki", "setting": "Cannabinoid receptor 2 [2]", "result": "> 10000", "unit": "nM"}]}, {"smiles": "CCCCCCCCC(C)(C)c1ccc([C@@H]2C[C@H](O)CC[C@H]2CCCO)cc1", "note": "(relative stereo)", "values": [{"measurement": "Ratio Ki", "setting": "[1]", "result": 1.3}, {"measurement": "Ki", "setting": "Cannabinoid receptor 1", "result": 566, "unit": "nM"}, {"measurement": "Ki", "setting": "Cannabinoid receptor 2 [2]", "result": 421, "unit": "nM"}]}, {"smiles": "CCCCCCCC(C)(C)c1ccc([C@@H]2C[C@H](O)CC[C@H]2CCCO)cc1", "note": "(relative stereo)", "values": [{"measurement": "Ratio Ki", "setting": "[1]", "result": 1.5}, {"measurement": "Ki", "setting": "Cannabinoid receptor 1", "result": 266, "unit": "nM"}, {"measurement": "Ki", "setting": "Cannabinoid receptor 2 [2]", "result": 173, "unit": "nM"}]}, {"smiles": "CCCC(C)(C)c1ccc([C@@H]2CCC[C@@H](O)C2)cc1", "note": "(relative stereo)", "values": [{"measurement": "Ratio Ki", "setting": "[1]", "result": 5.7}, {"measurement": "Ki", "setting": "Cannabinoid receptor 1", "result": 8630, "unit": "nM"}, {"measurement": "Ki", "setting": "Cannabinoid receptor 2 [2]", "result": 1510, "unit": "nM"}]}, {"smiles": "CCCCCCC(C)(C)c1ccc([C@@H]2CCC[C@@H](O)C2)cc1", "note": "(relative stereo)", "values": [{"measurement": "Ratio Ki", "setting": "[1]", "result": 3.6}, {"measurement": "Ki", "setting": "Cannabinoid receptor 1", "result": 645, "unit": "nM"}, {"measurement": "Ki", "setting": "Cannabinoid receptor 2 [2]", "result": 178, "unit": "nM"}]}, {"smiles": "CCCCCC(C)(C)c1ccc([C@@H]2C[C@H](O)CC[C@H]2CCCO)cc1", "note": "(relative stereo)", "values": [{"measurement": "Ratio Ki", "setting": "[1]", "result": 1.4}, {"measurement": "Ki", "setting": "Cannabinoid receptor 1", "result": 308, "unit": "nM"}, {"measurement": "Ki", "setting": "Cannabinoid receptor 2 [2]", "result": 221, "unit": "nM"}]}, {"smiles": "CCCC(C)(C)c1ccc([C@@H]2C[C@H](O)CC[C@H]2CCCO)cc1", "note": "(relative stereo)", "values": [{"measurement": "Ratio Ki", "setting": "[1]", "result": 2.1}, {"measurement": "Ki", "setting": "Cannabinoid receptor 1", "result": 3800, "unit": "nM"}, {"measurement": "Ki", "setting": "Cannabinoid receptor 2 [2]", "result": 1780, "unit": "nM"}]}, {"smiles": "CCCCC(C)(C)c1ccc([C@@H]2CCC[C@@H](O)C2)cc1", "note": "(relative stereo)", "values": [{"measurement": "Ratio Ki", "setting": "[1]", "result": 3.2}, {"measurement": "Ki", "setting": "Cannabinoid receptor 1", "result": 1730, "unit": "nM"}, {"measurement": "Ki", "setting": "Cannabinoid receptor 2 [2]", "result": 546, "unit": "nM"}]}, {"smiles": "CCCCCC(C)(C)c1ccc([C@@H]2CCC[C@@H](O)C2)cc1", "note": "(relative stereo)", "values": [{"measurement": "Ratio Ki", "setting": "[1]", "result": 4.8}, {"measurement": "Ki", "setting": "Cannabinoid receptor 1", "result": 1030, "unit": "nM"}, {"measurement": "Ki", "setting": "Cannabinoid receptor 2 [2]", "result": 215, "unit": "nM"}, {"measurement": "EC50", "setting": "Cannabinoid receptor 2 [4]", "result": 39.6, "unit": "nM"}, {"measurement": "Emax", "setting": "Cannabinoid receptor 2 [5]", "result": 66, "unit": "%"}]}, {"smiles": "CCCCCCCC(C)(C)c1ccc([C@H]2CCC[C@@H](O)C2)cc1", "note": "(relative stereo)", "values": [{"measurement": "Ratio Ki", "setting": "[1]", "result": 1.2}, {"measurement": "Ki", "setting": "Cannabinoid receptor 1", "result": 786, "unit": "nM"}, {"measurement": "Ki", "setting": "Cannabinoid receptor 2 [2]", "result": 672, "unit": "nM"}]}, {"smiles": "CCCCCCCCC(C)(C)c1ccc([C@H]2CCC[C@@H](O)C2)cc1", "note": "(relative stereo)", "values": [{"measurement": "Ratio Ki", "setting": "[1]", "result": 1.5}, {"measurement": "Ki", "setting": "Cannabinoid receptor 1", "result": 1710, "unit": "nM"}, {"measurement": "Ki", "setting": "Cannabinoid receptor 2 [2]", "result": 1120, "unit": "nM"}]}, {"smiles": "CC(C)(C)c1ccc([C@@H]2CCC[C@@H](O)C2)cc1", "note": "(relative stereo)", "values": [{"measurement": "Ki", "setting": "Cannabinoid receptor 1", "result": "> 10000", "unit": "nM"}, {"measurement": "Ki", "setting": "Cannabinoid receptor 2 [2]", "result": "> 10000", "unit": "nM"}]}, {"smiles": "CCCCCC(C)(C)c1ccc([C@H]2CCC[C@@H](O)C2)cc1", "note": "(relative stereo)", "values": [{"measurement": "Ratio Ki", "setting": "[1]", "result": 4.6}, {"measurement": "Ki", "setting": "Cannabinoid receptor 1", "result": 2110, "unit": "nM"}, {"measurement": "Ki", "setting": "Cannabinoid receptor 2 [2]", "result": 460, "unit": "nM"}]}, {"smiles": "CCCCCCC(C)(C)c1ccc([C@H]2CCC[C@@H](O)C2)cc1", "note": "(relative stereo)", "values": [{"measurement": "Ratio Ki", "setting": "[1]", "result": 13}, {"measurement": "Ki", "setting": "Cannabinoid receptor 1", "result": 2950, "unit": "nM"}, {"measurement": "Ki", "setting": "Cannabinoid receptor 2 [2]", "result": 231, "unit": "nM"}]}, {"smiles": "CCCCC(C)(C)c1ccc([C@H]2CCC[C@@H](O)C2)cc1", "note": "(relative stereo)", "values": [{"measurement": "Ratio Ki", "setting": "[1]", "result": "> 16"}, {"measurement": "Ki", "setting": "Cannabinoid receptor 1", "result": "> 10000", "unit": "nM"}, {"measurement": "Ki", "setting": "Cannabinoid receptor 2 [2]", "result": 639, "unit": "nM"}]}, {"smiles": "CC(C)(C)c1ccc([C@@H]2C[C@H](O)CC[C@H]2CCCO)cc1", "note": "(relative stereo)", "values": [{"measurement": "Ki", "setting": "Cannabinoid receptor 1", "result": "> 10000", "unit": "nM"}, {"measurement": "Ki", "setting": "Cannabinoid receptor 2 [2]", "result": "> 10000", "unit": "nM"}]}, {"smiles": "CCC(C)(C)c1ccc([C@@H]2C[C@H](O)CC[C@H]2CCCO)cc1", "note": "(relative stereo)", "values": [{"measurement": "Ratio Ki", "setting": "[1]", "result": "> 7.3"}, {"measurement": "Ki", "setting": "Cannabinoid receptor 1", "result": "> 10000", "unit": "nM"}, {"measurement": "Ki", "setting": "Cannabinoid receptor 2 [2]", "result": 1360, "unit": "nM"}]}, {"smiles": "CCCCC(C)(C)c1ccc([C@@H]2C[C@H](O)CC[C@H]2CCCO)cc1", "note": "(relative stereo)", "values": [{"measurement": "Ratio Ki", "setting": "[1]", "result": 0.8}, {"measurement": "Ki", "setting": "Cannabinoid receptor 1", "result": 579, "unit": "nM"}, {"measurement": "Ki", "setting": "Cannabinoid receptor 2 [2]", "result": 700, "unit": "nM"}]}, {"smiles": "CCCCCCCCC(C)(C)c1ccc([C@@H]2CCC[C@@H](O)C2)cc1", "note": "(relative stereo)", "values": [{"measurement": "Ratio Ki", "setting": "[1]", "result": 0.7}, {"measurement": "Ki", "setting": "Cannabinoid receptor 1", "result": 749, "unit": "nM"}, {"measurement": "Ki", "setting": "Cannabinoid receptor 2 [2]", "result": 1080, "unit": "nM"}]}, {"smiles": "CCC(C)(C)c1ccc([C@@H]2CCC[C@@H](O)C2)cc1", "note": "(relative stereo)", "values": [{"measurement": "Ratio Ki", "setting": "[1]", "result": "> 2.7"}, {"measurement": "Ki", "setting": "Cannabinoid receptor 1", "result": "> 10000", "unit": "nM"}, {"measurement": "Ki", "setting": "Cannabinoid receptor 2 [2]", "result": 3760, "unit": "nM"}]}, {"smiles": "CCCC(C)(C)c1ccc([C@H]2CCC[C@@H](O)C2)cc1", "note": "(relative stereo)", "values": [{"measurement": "Ratio Ki", "setting": "[1]", "result": "> 4.9"}, {"measurement": "Ki", "setting": "Cannabinoid receptor 1", "result": "> 10000", "unit": "nM"}, {"measurement": "Ki", "setting": "Cannabinoid receptor 2 [2]", "result": 2060, "unit": "nM"}]}, {"smiles": "CCCCCCC(C)(C)c1ccc([C@@H]2C[C@H](O)CC[C@H]2CCCO)cc1", "note": "(relative stereo)", "values": [{"measurement": "Ratio Ki", "setting": "[1]", "result": 2.3}, {"measurement": "Ki", "setting": "Cannabinoid receptor 1", "result": 547, "unit": "nM"}, {"measurement": "Ki", "setting": "Cannabinoid receptor 2 [2]", "result": 238, "unit": "nM"}]}]}
